Results gathered from unrelated publications.
Protocols differ between the studies behind these lines.
BRAF V600E: Serine/threonine-protein kinase B-raf (BRAF, Homo sapiens, UniProt P15056, V600E)
SMARCA2: SWI/SNF-related matrix-associated actin-dependent regulator of chromatin subfamily A member 2 (SMARCA2, Homo sapiens, UniProt P51531)
PADI2: Protein-arginine deiminase type-2 (PADI2, Homo sapiens, UniProt Q9Y2J8)

SMILES	target	assay	system	conditions	measurement	result
Cc1ccc(C(CS(=O)(=O)c2ccccc2)=NN=C2N=C(c3ccc(Br)cc3)CS2)cc1	BRAF V600E	enzyme activity, inhibitor, ATP luminescence		10 µM	inhibition	92%
CC(C)(C)/C=C1\CCn2c1nc(=O)c1c(Cl)cccc12	SMARCA2	thermal stability, DSF		100 µM	ΔTm	-0.14 °C
Cc1ccc(Nc2nccc(N(C)c3ccc4c(C)n(C)nc4c3)n2)cc1S(N)(=O)=O	Tyrosine-protein kinase Blk (Blk, Mus musculus, UniProt P16277)	enzyme activity, inhibitor		10 µM	inhibition	73%
CCC(/C=C1\CCn2c1nc(=O)c1cc(Cl)ccc12)CC	SMARCA2	thermal stability, DSF		100 µM	ΔTm	-0.49 °C
CC(C)(C)n1nnc([C@H](CCCNC(=N)CF)NC(=O)c2ccc(-c3ccccc3)cc2)n1	PADI2	enzyme activity, inhibitor			kinact/KI	189 M⁻¹ s⁻¹
Nc1ncnc2occ(-c3ccc(NC(=O)Nc4cc(C(F)(F)F)ccc4F)cc3)c12	Epidermal growth factor receptor (EGFR, Homo sapiens, UniProt P00533)	cell-free assay		20 µM	remaining signal	13%
C[S+]([O-])c1ccc(-c2nc(-c3ccncc3)c(-c3ccc(F)cc3)[nH]2)cc1 (centres unmarked)	Nucleosome-remodeling factor subunit BPTF (BPTF, Homo sapiens, UniProt Q12830)	thermal stability, DSF		10 µM	ΔTm	0.89 °C
CCCOc1ccc(OC)c(F)c1C(=O)c1ccc(C(=O)N[C@@H]2CNC[C@H]2NC(=O)c2ccc3[nH]ncc3c2)cc1	Muscle, skeletal receptor tyrosine-protein kinase (MUSK, Homo sapiens, UniProt O15146)	enzyme activity, inhibitor		0.5 µM	remaining activity	20%
Cc1ncsc1-c1ccc(CNC(=O)[C@@H]2C[C@@H](O)CN2C(=O)[C@@H](NC(=O)C2(F)CC2)C(C)(C)C)c(OCCOCCOCCN2CCN(c3cc(-c4ccccc4O)nnc3N)CC2)c1	SMARCA2	protein level, degrader	MV4-11		Dmax	~65%
Cc1ccc(C(CS(=O)(=O)c2ccccc2)=NNc2nc(C)c(N=Nc3cccc(C)c3)s2)cc1	BRAF V600E	enzyme activity, inhibitor, ATP luminescence		1 µM	inhibition	81%
CC(=O)N[C@H]1CSSC[C@@H](C(=O)N[C@@H](Cc2c[nH]c3ccccc23)C(N)=O)NC(=O)[C@H](Cc2ccccc2)NC(=O)[C@H](CCCNC(=N)N)NC1=O	Melanocortin receptor 3 (MC3R, Homo sapiens, UniProt P41968)	ligand displacement, radioligand		10 µM, 40 min	inhibition	42%
CCC(/C=C1\CCn2c1nc(=O)c1c(Cl)c(Cl)ccc12)CC	SMARCA2	thermal stability, DSF		100 µM	ΔTm	2.86 °C
Cc1ccc(C(CS(=O)(=O)c2ccccc2)=NN=C2N=C(c3ccc(C)cc3)CS2)cc1	BRAF V600E	enzyme activity, inhibitor, ATP luminescence		1 µM	inhibition	65%
N=C(CF)NCCC[C@H](NC(=O)c1ccccc1)c1nn[nH]n1	PADI2	enzyme activity, inhibitor			kinact/KI	6.42 M⁻¹ s⁻¹
CCC(/C=C1\CCn2c1nc(=O)c1ccc(Cl)cc12)CC	SMARCA2	thermal stability, DSF		100 µM	ΔTm	-2.09 °C
Cc1ccc(C(=O)Nc2ccc(CN3CCN(C)CC3)c(C(F)(F)F)c2)cc1C#Cc1cnc2cccnn12	Epidermal growth factor receptor (EGFR, Homo sapiens, UniProt P00533, del752-759)	cell-free assay		23.5 nM	remaining signal	87%
Cc1ccc(C(CS(=O)(=O)c2ccccc2)=NNC2=NC(=O)C(=NNc3ccc([N+](=O)[O-])cc3)S2)cc1	BRAF V600E	enzyme activity, inhibitor, ATP luminescence		1 µM	inhibition	72%
